Laboratory results as given in ChEMBL document CHEMBL1155433, “Benzimidazole Thumb Pocket I finger-loop inhibitors of HCV NS5B polymerase: improved drug-like properties through C-2 SAR in three sub-series” (Bioorg Med Chem Lett, 2010).
Converted amounts (≈) assume the structure as drawn.

Key:
Hepatitis C virus [1] = assay: Inhibition of HCV 1b NS5Bdelta21 polymerase assessed as [3H]UTP incorporated into the biotinylated primer after 90 mins by scintillation counting; assay type: functional, Hepatitis C virus subtype 1b
[2] = Cytotoxicity against human HuH7 cells; assay type: cell-based, Huh-7; details: read-out: TC50 (the source's name)
Hepatitis C virus [3] = assay: Antiviral activity against HCV1b in human Huh7 cells assessed as reduction of viral RNA replication after 72 hrs by luciferase reporter assay; assay type: functional, organism-based, Hepacivirus hominis; details: genotype 1b, Huh-7, 72 h
[4] = Solubility in phosphate buffer at pH 7.2 after 24 hrs by shake flask method; assay type: physicochemical
[5] = Permeability across human Caco-2 cells; assay type: ADME, cell-based; details: read-out: permeability
[6] = (§1) Half life in human liver microsomes at 10 uM; assay type: ADME, Microsome; details: liver microsomes
Method in brief: (§2)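 Half-life was measured with compound at 10 µM in human or rat liver microsomes.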

[7] = Half life in rat liver microsomes at 10 uM; assay type: ADME, Microsome; method in brief: as §2
Cytochrome P450 2C9 = Cytochrome P450 2C9 (Homo sapiens, UniProt P11712); assay: Inhibition of CYP2C9; assay type: ADME
Chain of Cytochrome P450 2C9 (P11712 whole entry): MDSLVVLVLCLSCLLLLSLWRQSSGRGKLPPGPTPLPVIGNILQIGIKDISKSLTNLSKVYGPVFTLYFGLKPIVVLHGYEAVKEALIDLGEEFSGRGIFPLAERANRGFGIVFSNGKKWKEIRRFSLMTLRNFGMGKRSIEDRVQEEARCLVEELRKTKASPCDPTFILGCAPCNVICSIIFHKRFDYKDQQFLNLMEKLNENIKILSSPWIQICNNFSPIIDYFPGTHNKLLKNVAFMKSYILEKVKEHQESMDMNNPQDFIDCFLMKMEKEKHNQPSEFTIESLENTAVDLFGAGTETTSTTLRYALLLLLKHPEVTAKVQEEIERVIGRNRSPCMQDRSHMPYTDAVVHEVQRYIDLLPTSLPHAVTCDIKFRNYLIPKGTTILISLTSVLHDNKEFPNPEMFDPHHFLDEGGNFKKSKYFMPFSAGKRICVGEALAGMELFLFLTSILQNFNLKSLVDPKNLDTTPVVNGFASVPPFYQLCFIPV

Cytochrome P450 2C19 = Cytochrome P450 2C19 (Homo sapiens, UniProt P33261); assay: Inhibition of CYP2C19; assay type: ADME
Chain of Cytochrome P450 2C19 (P33261 whole entry): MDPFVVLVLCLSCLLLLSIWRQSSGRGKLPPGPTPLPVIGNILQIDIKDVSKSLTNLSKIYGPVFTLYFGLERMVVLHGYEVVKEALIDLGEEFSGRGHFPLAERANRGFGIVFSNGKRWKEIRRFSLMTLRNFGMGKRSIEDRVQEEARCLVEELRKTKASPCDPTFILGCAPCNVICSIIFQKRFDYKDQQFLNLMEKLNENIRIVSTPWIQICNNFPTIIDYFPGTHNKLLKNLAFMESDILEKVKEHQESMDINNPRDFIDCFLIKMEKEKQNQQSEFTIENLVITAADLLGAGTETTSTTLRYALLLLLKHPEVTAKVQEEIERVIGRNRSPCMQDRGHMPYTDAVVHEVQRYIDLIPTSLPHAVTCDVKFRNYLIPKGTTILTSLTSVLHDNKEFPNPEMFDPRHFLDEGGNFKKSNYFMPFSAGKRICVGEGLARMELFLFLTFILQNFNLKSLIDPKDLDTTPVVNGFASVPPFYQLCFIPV

[8] = Cmax in Sprague-Dawley rat plasma at 5 mg/kg, po; assay type: ADME, organism-based; set-up: dose 5 mg/kg, route oral
Method in brief: (§3)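 Male Sprague-Dawley rats, fasted overnight, given 5 mg/kg by oral gavage in 0.5% methocel/0.3% Tween-80. Plasma was pooled from three animals at each time point over 0–8 h. Compound was quantified after liquid–liquid extraction by HPLC with UV detection.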

[9] = Tmax in Sprague-Dawley rat plasma at 5 mg/kg, po; assay type: ADME, organism-based; set-up: dose 5 mg/kg, route oral; method in brief: as §3
[10] = AUC in Sprague-Dawley rat plasma at 5 mg/kg, po; assay type: ADME, organism-based; set-up: dose 5 mg/kg, route oral; method in brief: as §3
[11] = Mean residence time in Sprague-Dawley rat plasma at 5 mg/kg, po; assay type: ADME, organism-based; set-up: dose 5 mg/kg, route oral; method in brief: as §3
[12] = Inhibition of calf thymus DNA-directed RNA polymerase 2 assessed as [33P]UTP incorporated into the RNA after 120 mins by scintillation counting; set-up: species or system Bos taurus
Homo sapiens = species on record: Homo sapiens; assay: Protein binding in human plasma by equilibrium dialysis method; details: read-out: PPB (converted)
Liver microsomes = assay: as §1; assay type: ADME, Microsome; details: microsomes, 10 µM; method in brief: as §2
Cytochrome P450 3A4 = Cytochrome P450 3A4 (Homo sapiens, UniProt P08684); assay: Inhibition of CYP3A4; assay type: ADME
Chain of Cytochrome P450 3A4 (P08684 whole entry): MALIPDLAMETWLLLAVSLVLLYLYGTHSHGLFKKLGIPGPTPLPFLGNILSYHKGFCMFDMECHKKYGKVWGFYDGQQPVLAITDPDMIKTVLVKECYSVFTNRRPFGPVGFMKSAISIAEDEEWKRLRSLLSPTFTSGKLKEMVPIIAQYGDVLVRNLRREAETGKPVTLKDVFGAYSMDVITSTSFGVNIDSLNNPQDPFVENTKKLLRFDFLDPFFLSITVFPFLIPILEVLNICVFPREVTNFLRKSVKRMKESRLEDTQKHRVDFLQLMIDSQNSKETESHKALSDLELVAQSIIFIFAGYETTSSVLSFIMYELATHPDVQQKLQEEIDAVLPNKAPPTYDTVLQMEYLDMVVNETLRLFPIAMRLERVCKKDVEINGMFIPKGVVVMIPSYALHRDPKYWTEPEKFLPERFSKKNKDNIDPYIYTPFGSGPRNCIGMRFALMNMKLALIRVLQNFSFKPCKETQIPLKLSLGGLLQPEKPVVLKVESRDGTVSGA

Compound	IC50 (Hepatitis C virus [1]) [nM]	CC50 [2] [nM]	EC50 (Hepatitis C virus [3]) [nM]	IC50 [12] [nM]	further results
O=C(N[C@@H](Cc1c[nH]c2ccc(O)cc12)c1cscn1)c1ccc2c(c1)nc(-c1cccs1)n2C1CCCCC1	450	> 10000	2800	–	–
O=C(O)/C=C/c1ccc(NC(=O)C2(NC(=O)c3ccc4c(c3)nc(-c3ccccn3)n4C3CCCCC3)CCCC2)cc1	–	> 10000	580	> 250000	solubility thermodynamic at 24 h [4]: 100 µg/mL (≈ 173 µM); Papp [5]: 9.5 ×10⁻⁶ cm/s; half-life at 10 µM [6]: 67 min; half-life at 10 µM [7]: 17 min; IC50 (Cytochrome P450 2C9): 4000 nM; IC50 (Cytochrome P450 2C19): 7400 nM; Cmax [8]: 580 nM; Tmax [9]: 30 min; AUC [10]: 0.51 µM·h; MRT [11]: 44.4 min; fraction unbound (Homo sapiens): 0.124
O=C(O)/C=C/c1ccc(NC(=O)C2(NC(=O)c3ccc4c(c3)nc(-c3ccoc3)n4C3CCCCC3)CCC2)cc1	50	> 10000	1100	> 250000	–
Cn1cccc1-c1nc2cc(C(=O)NC3(C(=O)Nc4ccc(/C=C/C(=O)O)cc4)CCC3)ccc2n1C1CCCCC1	90	> 10000	700	> 250000	–
O=C(O)/C=C/c1ccc(NC(=O)C2(NC(=O)c3ccc4c(c3)nc(-c3ccccc3)n4C3CCCCC3)CCC2)cc1	200	> 10000	1200	> 250000	–
O=C(O)/C=C/c1ccc(NC(=O)C2(NC(=O)c3ccc4c(c3)nc(-c3ccccn3)n4C3CCCCC3)CCC2)cc1	100	> 10000	700	> 250000	–
O=C(O)/C=C/c1ccc(NC(=O)C2(NC(=O)c3ccc4c(c3)nc(-c3ccoc3)n4C3CCCCC3)CCCC2)cc1	–	> 10000	880	> 250000	solubility thermodynamic at 24 h [4]: 125 µg/mL (≈ 221 µM); Papp [5]: 3.9 ×10⁻⁶ cm/s; half-life at 10 µM [6]: 77 min; half-life at 10 µM [7]: 54 min; IC50 (Cytochrome P450 2C9): 11500 nM; IC50 (Cytochrome P450 2C19): 7700 nM
O=C(O)/C=C/c1ccc(NC(=O)C2(NC(=O)c3ccc4c(c3)nc(-c3ccsc3)n4C3CCCCC3)CCC2)cc1	120	> 10000	1500	> 250000	–
O=C(N[C@@H](Cc1c[nH]c2ccc(O)cc12)c1cscn1)c1ccc2c(c1)nc(-c1ccccn1)n2C1CCCCC1	690	> 10000	1900	–	–
O=C(N[C@@H](Cc1c[nH]c2ccc(O)cc12)c1cscn1)c1ccc2c(c1)nc(-c1ccoc1)n2C1CCCCC1	220	> 10000	3600	–	solubility thermodynamic at 24 h [4]: < 0.1 µg/mL; t1/2 (Liver microsomes): 26 min; IC50 (Cytochrome P450 3A4): 440 nM
O=C(N[C@@H](Cc1c[nH]c2ccc(O)cc12)c1cscn1)c1ccc2c(c1)nc(-c1ccco1)n2C1CCCCC1	270	> 10000	3400	–	–
O=C(N[C@@H](Cc1c[nH]c2ccc(O)cc12)c1cscn1)c1ccc2c(c1)nc(-c1ccsc1)n2C1CCCCC1	520	> 10000	2900	–	–
O=C(O)/C=C/c1ccc(NC(=O)C2(NC(=O)c3ccc4c(c3)nc(-c3ccco3)n4C3CCCCC3)CCC2)cc1	110	> 10000	1200	> 250000	–
Cn1cccc1-c1nc2cc(C(=O)N[C@@H](Cc3c[nH]c4ccc(O)cc34)c3cscn3)ccc2n1C1CCCCC1	730	> 10000	2700	–	–
O=C(O)/C=C/c1ccc(NC(=O)C2(NC(=O)c3ccc4c(c3)nc(-c3cccs3)n4C3CCCCC3)CCC2)cc1	110	> 10000	1200	> 250000	–

The next lines start with results.

IC50 (Hepatitis C virus [1]) [nM]	Compound	CC50 [2] [nM]	EC50 (Hepatitis C virus [3]) [nM]	IC50 [12] [nM]	further results
140	O=C(N[C@@H](Cc1c[nH]c2ccc(O)cc12)C(=O)O)c1ccc2c(c1)nc(-c1ccccn1)n2C1CCCCC1	–	–	–	–
60	Cn1cccc1-c1nc2cc(C(=O)N[C@@H](Cc3c[nH]c4ccc(O)cc34)C(=O)O)ccc2n1C1CCCCC1	–	–	–	–
1160	O=C(N[C@@H](Cc1c[nH]c2ccc(O)cc12)c1cscn1)c1ccc2c(c1)nc(-c1ccccc1)n2C1CCCCC1	> 10000	2400	–	–
30	O=C(N[C@@H](Cc1c[nH]c2ccc(O)cc12)C(=O)O)c1ccc2c(c1)nc(-c1ccoc1)n2C1CCCCC1	–	–	–	–
80	O=C(N[C@@H](Cc1c[nH]c2ccc(O)cc12)C(=O)O)c1ccc2c(c1)nc(-c1cccs1)n2C1CCCCC1	–	–	–	–
160	O=C(N[C@@H](Cc1c[nH]c2ccc(O)cc12)C(=O)O)c1ccc2c(c1)nc(-c1ccsc1)n2C1CCCCC1	–	–	–	–
80	O=C(N[C@@H](Cc1c[nH]c2ccc(O)cc12)C(=O)O)c1ccc2c(c1)nc(-c1ccco1)n2C1CCCCC1	–	–	–	–
230	O=C(N[C@@H](Cc1c[nH]c2ccc(O)cc12)C(=O)O)c1ccc2c(c1)nc(-c1ccccc1)n2C1CCCCC1	–	–	–	–
